Compounds with a hit are over-represented: about 1.8% of the library has one in this group of screens.
NPY-Y1 PAM-ag: human NPY-Y1 potentiation or agonism, primary screen | P25929 | NPY-Y1 expressing cells, potentiator/agonist activation | activation, % at 3.6 µM | 220,000 compounds, 0.37% hits | AID 1304; in the data active = activation above about 33%, passing the limit was not always enough;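 note: cells stimulated with NPY at EC10 then isoproterenol at EC100; 0% = low agonist plus stimulus and 100% = saturating agonist plus stimulus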
Target sequence (P25929 whole entry, looked up): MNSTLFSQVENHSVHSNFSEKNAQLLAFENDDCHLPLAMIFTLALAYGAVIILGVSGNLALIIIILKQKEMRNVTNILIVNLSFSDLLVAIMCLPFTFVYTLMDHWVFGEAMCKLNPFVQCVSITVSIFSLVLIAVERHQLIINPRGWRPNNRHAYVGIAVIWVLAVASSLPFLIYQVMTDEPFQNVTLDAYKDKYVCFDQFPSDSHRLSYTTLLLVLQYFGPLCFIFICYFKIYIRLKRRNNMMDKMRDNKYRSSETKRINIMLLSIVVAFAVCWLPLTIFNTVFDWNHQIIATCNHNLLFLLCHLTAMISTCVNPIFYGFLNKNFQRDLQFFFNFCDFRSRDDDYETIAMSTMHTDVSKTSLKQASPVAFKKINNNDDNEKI
NPY Y2 blocker: NPY-Y2 (human) receptor antagonism; 140,000 compounds, 0.99% hits; NPY-Y2 expressing cells, antagonist mode; P49146; inhibition, % at 2.7 µM; in the data active = inhibition above about 17%;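 note: 0% = vehicle with agonist challenge and 100% = reference antagonist with challenge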
Target sequence (P49146 whole entry, looked up): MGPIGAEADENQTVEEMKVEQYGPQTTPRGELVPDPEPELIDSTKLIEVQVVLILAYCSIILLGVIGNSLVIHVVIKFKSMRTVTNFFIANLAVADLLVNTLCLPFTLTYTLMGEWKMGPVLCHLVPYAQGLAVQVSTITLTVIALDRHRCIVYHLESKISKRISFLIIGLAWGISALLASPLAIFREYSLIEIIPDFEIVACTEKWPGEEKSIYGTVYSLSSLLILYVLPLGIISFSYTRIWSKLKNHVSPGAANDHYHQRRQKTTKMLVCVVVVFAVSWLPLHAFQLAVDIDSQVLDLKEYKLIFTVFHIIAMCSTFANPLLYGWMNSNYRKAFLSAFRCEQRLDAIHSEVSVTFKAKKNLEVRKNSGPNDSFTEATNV
NPY2 pot ag: potentiators or agonists of human neuropeptide Y receptor Y2. AID 1359. 220,000 compounds, 0.45% hits. activation, % at 3.6 µM. P49146. cells expressing NPY-Y2, potentiator/agonist read-out; in the data active = activation above about 27%;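 note: cells stimulated with NPY near EC25 plus isoproterenol at EC100; 0% = vehicle plus submaximal agonist and 100% = vehicle plus saturating agonist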
NPY-Y1 antag: blocks the human neuropeptide Y Y1 receptor. P25929. HEK293-CNG Y1 cells, membrane potential fluorescence; NPY at EC95, then isoproterenol. inhibition, % at 3.6 µM. 200,000 compounds, 1% hits;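 active = inhibition above the campaign mean inhibition of all tested compounds plus 3 SD, cut at about 20% in these data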;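 note: 0% = DMSO wells given NPY plus isoproterenol and 100% = isoproterenol alone without NPY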
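Assay system: HEK293 Y1/CNG channel cell line; Doses: single compound dose of 3.6 µM, 0.4% DMSO; Timing: dye 3 h, compound 60 min room temperature, stimulation 45 min; Technique: Membrane-potential fluorescent dye readout; Measure: % inhibition of NPY effect.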
NPY-Y2 confirm: human NPY-Y2 potentiation or agonism, confirmation; shares compounds with NPY2 pot ag; cell-based NPY-Y2 potentiator/agonist assay; activation, % at 3.6 µM; 450 compounds, 20% hits; AID 1539; in the data active = activation above about 33%
NPY-Y1 counter: potentiates or activates NPY-Y1, counter-screen for NPY-Y2 hits; shares compounds with NPY2 pot ag; Y1 HEK293-CNG cells, membrane potential fluorescence; activation, % at 3.6 µM; 450 compounds, 20% hits; AID 1651; in the data active = activation above about 45%;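 note: cells stimulated with submaximal NPY then isoproterenol with phosphodiesterase inhibitor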
NPY-Y1 agonist 2: activates human NPY-Y1, counter-screen for NPY-Y2 potentiators. shares compounds with NPY2 pot ag. HEK293 Y1-CNGC, membrane potential fluorescence, agonism. activation, % at 3.6 µM. 450 compounds, 37% hits. AID 1702;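 active = activation above the mean of DMSO-only control wells plus 3 SD, cut at about 18% in these data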;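 note: cells stimulated with 1 µM isoproterenol plus the PDE inhibitor Ro 20-1724; 0% = isoproterenol with DMSO and no NPY and 100% = 40 nM NPY; Y1 agonists lower the membrane potential dye signal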
CNGC inh: counter-screen for NPY-Y2 potentiators: inhibitors of CNG channel activity; inhibition, % at 3.6 µM; 450 compounds, 32% hits; HEK293-CNG parental, isoproterenol cAMP, membrane potential fluorescence; shares compounds with NPY2 pot ag;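 active = inhibition above the control-well mean plus 3 SD of those wells, cut at about 22% in these data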;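 note: 0% = DMSO with isoproterenol and 100% = DMSO without isoproterenol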
NPY-Y2 ag 2: activates human NPY-Y2 receptor in potentiator counter-screen | 450 compounds, 56% hits | activation, % at 3.6 µM | AID 1710 | HEK293 Y2/CNGC cells, membrane potential fluorescence, agonist mode | shares compounds with NPY2 pot ag;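 active = activation above the mean of solvent-only control wells plus 3 SD, cut at about 10% in these data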;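 note: cells stimulated by isoproterenol with no NPY added so direct agonism is tested; 0% = DMSO with isoproterenol alone and 100% = NPY at EC100 plus isoproterenol; agonism lowers probe fluorescence through less cAMP and CNG channel opening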
Numbers without * were called inactive; . = not tested or not shown.

SMILES | NPY-Y1 PAM-ag | NPY Y2 blocker | NPY2 pot ag | NPY-Y1 antag | NPY-Y2 confirm | NPY-Y1 counter | NPY-Y1 agonist 2 | CNGC inh | NPY-Y2 ag 2
Cc1ccc(S(=O)(=O)N2CCOCC2)cc1NC(=O)COC(=O)c1cccnc1Cl | -3 | . | -1 | 5 | . | . | . | . | .
O=C(N/N=C/c1cccc(OC(=O)N2CCOCC2)c1)c1cccs1 | 1 | 1 | -9 | -6 | . | . | . | . | .
CC1(C)C(=O)OC(/C=C\c2ccccc2)C(C)(C)C1=O (stereo not given) | 17 | . | 33* | -1 | -7 | -5 | -18 | -6 | -11
N#CC(C#N)=C(Nc1ccc(F)cc1)SCc1cccc(F)c1 | 4 | 3 | 37* | 8 | -4 | -37 | -25 | -17 | 2
COc1cccc(/C=N/NC(=O)CN(CCc2ccccc2)S(=O)(=O)c2ccc(NC(C)=O)cc2)c1 | 2 | -1 | 16 | -1 | . | . | . | . | .
Oc1ccc(Cl)cc1Cc1cc(Cl)ccc1O | 65 | -4 | 62* | -8 | 39* | 35 | 36* | 28* | 32*
Cc1ccccc1Nc1c(-c2ccc(N3CCOCC3)cc2)nc2cnccn12 | 45 | . | 39* | . | 68* | 76* | 52* | 48* | 68*
Cc1ccc(-n2c(SCC(N)=O)nc3c(c2=O)C2(CCCC2)Cc2ccccc2-3)cc1 | 26 | -4 | 35* | -12 | 32 | 47* | 43* | 29* | 42*
O=C(NNC(=O)C12CC3CC(CC(C3)C1)C2)[C@@H]1C[C@H]1c1ccccc1 | 9 | . | -1 | 3 | . | . | . | . | .
COc1ccc(Oc2ccc(/C=C/C(=O)c3ccc(O)cc3)cc2[N+](=O)[O-])cc1 | 19 | 2 | 38* | -4 | 16 | 34 | 23* | 20 | 11*
N#Cc1nc(Cc2ccccc2)oc1N1CCN(c2ccccc2)CC1 | -11 | 12 | -1 | 14 | . | . | . | . | .
CC(C)(C)n1cc(S(=O)(=O)c2ccccc2)[nH]c1=O | -2 | . | 41* | 3 | -1 | 2 | -2 | 0 | 9
COc1ccc(NC(=S)NC(NC(=O)c2cccc(Cl)c2)C(Cl)(Cl)Cl)c([N+](=O)[O-])c1 (stereo not given) | 39 | -8 | 37* | -9 | 22 | 33 | 20* | 20 | 33*
CCN(C(=O)CSc1nnc(-c2c[nH]c3ccccc23)o1)C1CCS(=O)(=O)C1 (stereo not given) | -8 | . | -3 | 0 | . | . | . | . | .
CCOC(=O)c1c(NC(=O)CN2CCCc3ccccc32)sc(C)c1CC | -11 | 2 | -7 | -1 | . | . | . | . | .
COc1ccc2c(c1OC)C(=O)N(c1ccc(C)cc1)C2=O | 13 | . | 6 | -3 | . | . | . | . | .
Nc1c(-c2cccc(Cl)c2)cnn1-c1cccc(C(F)(F)F)c1 | 36 | 1 | 42* | 2 | 61* | 68* | 61* | 47* | 74*
Cc1ccc(Nc2nc(-c3ccncc3)cs2)cc1 | 31 | . | 36* | -15 | 35* | 48* | 60* | 49* | 46*
C/C=C/C(=O)N1c2ccc(C)cc2C(C)=CC1(C)C | -26 | . | 97* | . | -9 | -2 | -10 | -11 | -2
CCCCSc1nc(O)cc(=O)n1CC | -7 | . | -5 | 7 | . | . | . | . | .
CSc1cccc(NC(=O)/C=C/c2cccc(Cl)c2)c1 | -2 | 3 | -13 | -5 | . | . | . | . | .
O=[N+]([O-])c1cc(C(F)(F)F)cc([N+](=O)[O-])c1NCCNC(=S)Nc1ccc(Cl)c(Cl)c1 | 2 | . | 102* | . | 34* | 24 | 18* | 20 | 47*
CCC(C)NC(=O)CN1C(=O)NC2(CCc3ccccc3C2)C1=O (stereo not given) | 4 | . | -5 | 3 | . | . | . | . | .
S=C(NCCCN1CCOCC1)Nc1cccc(-c2nnc3n2CCCCC3)c1 | -35 | . | -8 | 1 | . | . | . | . | .
O=c1[nH]cc(COCC(F)CCl)c(=O)[nH]1 (stereo not given) | -6 | . | 93* | . | -3 | 2 | 3 | 10 | 7
SMILES | NPY-Y1 PAM-ag | NPY Y2 blocker | NPY2 pot ag | NPY-Y1 antag | NPY-Y2 confirm | NPY-Y1 counter | NPY-Y1 agonist 2 | CNGC inh | NPY-Y2 ag 2
CC(=O)Nc1ccc(S(=O)(=O)N2CCC(n3cnc4cc(F)ccc43)CC2)cc1 | 10 | 0 | 35* | 2 | 8 | 7 | 4 | 4 | -5
CN(C)C(CNC(=O)CN1C(=O)NC2(CCc3ccccc32)C1=O)c1ccco1 (stereo not given) | 11 | 1 | 6 | 1 | . | . | . | . | .
Cc1cc(C)nc(N/N=C/c2ccccc2Cl)n1 | 12 | . | -21 | . | . | . | . | . | .
COCC1CCN(Cc2cn[nH]c2-c2ccc(OC)c(F)c2)C1 (stereo not given) | 9 | . | -8 | . | . | . | . | . | .
Cc1nn(C)cc1/C=N/NC(=O)Cn1nnc(N)n1 | 19 | . | -9 | . | . | . | . | . | .
O=C(C1CC1)N1CCN(S(=O)(=O)c2ccc3c(c2)OCCO3)CC1 | 0 | . | 6 | 7 | . | . | . | . | .
O=C1/C(=C/c2ccc(O)c(O)c2)SC(=S)N1Nc1ccccc1 | 31 | . | 39* | -9 | 34* | 41 | 25* | 18 | 28*
O=C(/C=C/c1cn(-c2ccccc2)nc1-c1cccnc1)N1CCCC1 | 20 | . | 28* | -2 | 12 | 22 | 12 | 4 | 15*
C=CCC1(NCc2ccco2)CCN(CC)CC1 | 8 | . | 5 | 7 | . | . | . | . | .
COC(=O)C1CCN(c2ccc(Cl)nn2)CC1 | -20 | . | 2 | -2 | . | . | . | . | .
CC(C)COC(=O)NC1c2ccccc2Oc2ccccc21 | -38 | . | 100* | . | -17 | -33 | -32 | -21 | -8
S=C1NCN(CCc2ccccc2)CN1 | 6 | . | 73* | . | -1 | -3 | -5 | 3 | 5
COC(=O)c1ccccc1NC(=O)/C=C/c1ccco1 | 26 | -3 | 33* | -7 | 41* | 50* | 56* | 35* | 48*
CC(=O)c1c(C)[nH]c(C(=O)OCCCCN2C(=O)c3ccccc3C2=O)c1C | -31 | 3 | 39* | 4 | 1 | -11 | 12 | -7 | 22*
CC(CN1CCN(Cc2ccccc2)CC1)OC(=O)c1ccco1 (stereo not given) | -3 | . | -11 | . | . | . | . | . | .
Cc1cc(Cl)n2nc(C)c(-c3ccc(Cl)cc3)c2n1 | 35 | . | 28* | -14 | 42* | 59* | 59* | 63* | 45*
Cc1sc(-c2ccccn2)nc1OC(=O)c1ccc(F)cc1F | 26 | . | 37* | -4 | 7 | 11 | 14 | -3 | 18*
